# Test results published in ChEMBL document CHEMBL3232839, “Identification of isosilybin a from milk thistle seeds as an agonist of peroxisome proliferator-activated receptor gamma” (J Nat Prod, 2014).
# The source made the active and inactive calls. The calls are words filed in the database; no cut-off is given here.
# Assays:
# [1] = target: T1, Peroxisome proliferator-activated receptor gamma (Homo sapiens) (UniProt P37231); assay: Agonist activity at human PPAR-gamma expressed in HEK293 cells at 30 uM after 18 hrs by luciferase reporter gene assay relative to control
# T1 sequence (whole entry): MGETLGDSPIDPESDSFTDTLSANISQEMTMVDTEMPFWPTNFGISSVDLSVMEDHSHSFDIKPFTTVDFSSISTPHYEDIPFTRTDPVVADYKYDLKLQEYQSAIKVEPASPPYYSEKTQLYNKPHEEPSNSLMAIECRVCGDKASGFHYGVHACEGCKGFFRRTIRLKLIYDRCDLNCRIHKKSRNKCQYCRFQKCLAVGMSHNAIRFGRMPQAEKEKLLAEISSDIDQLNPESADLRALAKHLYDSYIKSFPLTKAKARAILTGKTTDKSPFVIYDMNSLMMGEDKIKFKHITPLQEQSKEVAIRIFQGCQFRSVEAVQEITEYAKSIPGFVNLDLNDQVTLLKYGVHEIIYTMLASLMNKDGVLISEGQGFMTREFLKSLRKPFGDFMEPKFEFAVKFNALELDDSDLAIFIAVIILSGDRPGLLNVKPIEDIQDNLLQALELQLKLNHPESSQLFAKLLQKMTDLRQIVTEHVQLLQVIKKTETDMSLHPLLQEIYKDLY
# [2] = target: T1, Peroxisome proliferator-activated receptor gamma (Homo sapiens); assay: Reduction of pioglitazone-mediated human PPAR-gamma activation expressed in HEK293 cells after 18 hrs by luciferase reporter gene assay; format: cell-based
# Method in brief: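 Co-treatment assay in human PPARγ/tk-PPREx3-luc/EGFP-transfected HEK-293 cells. Pioglitazone at varied concentrations was applied with or without 30 μM compound for 18 h, with DMSO vehicle at 0.1%. Luciferase was normalized to EGFP fluorescence and expressed as fold over vehicle. Means ± SD of three independent experiments in quadruplicate.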
# [3] = target: T1, Peroxisome proliferator-activated receptor gamma (Homo sapiens); assay: Agonist activity at human PPAR-gamma expressed in HEK293 cells at 30 uM after 18 hrs by luciferase reporter gene assay in presence of T0070907
# [4] = target: T1, Peroxisome proliferator-activated receptor gamma (Homo sapiens); assay: Transactivation of human PPAR-gamma expressed in HEK293 cells after 18 hrs by luciferase reporter gene assay relative to control; format: cell-based
# Method in brief: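 HEK-293 cells transiently co-transfected by calcium phosphate with full-length human PPARγ expression plasmid (pSG5-PL-hPPAR-gamma1), tk-PPREx3-luc reporter and EGFP internal control. Cells were reseeded and treated for 18 h, with 0.1% DMSO as vehicle. Luciferase was normalized to EGFP fluorescence and expressed as fold induction over vehicle. Means ± SD of three independent experiments, each in quadruplicate.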
Activity [1],Structure (SMILES),further results
inactive,COc1cc(C2Oc3c(O)cc([C@H]4Oc5cc(O)cc(O)c5C(=O)[C@@H]4O)cc3C2CO)ccc1O (stereo not given in full),–
inactive,COc1cc([C@@H]2Oc3ccc([C@H]4Oc5cc(O)cc(O)c5C(=O)[C@@H]4O)cc3O[C@H]2CO)ccc1O,–
inactive,COc1cc([C@H]2Oc3cc([C@H]4Oc5cc(O)cc(O)c5C(=O)[C@@H]4O)ccc3O[C@@H]2CO)ccc1O,–

# Second part, the compound before the results:
Structure (SMILES),Activity [1],further results
COc1cc([C@@H]2Oc3cc([C@H]4Oc5cc(O)cc(O)c5C(=O)[C@@H]4O)ccc3O[C@H]2CO)ccc1O,inactive,–
O=C1c2c(O)cc(O)cc2O[C@H](c2ccc(O)c(O)c2)[C@H]1O,inactive,–
COc1cc([C@H]2Oc3ccc([C@H]4Oc5cc(O)cc(O)c5C(=O)[C@@H]4O)cc3O[C@@H]2CO)ccc1O,–,Activity [2]: Active; Activity [3]: inactive; fold change (FC) [1]: 2.08; Activity [4]: Dose-dependent effect
COc1cc([C@@H]2[C@H]3CO[C@@]4(O)C(=O)[C@@H]2C=C([C@H]2Oc5cc(O)cc(O)c5C(=O)[C@@H]2O)[C@@H]34)ccc1O,inactive,–
